Assays:
[1] = target: T1, Proteinase-activated receptor 1 (Homo sapiens, UniProt P25116); assay: Antagonist activity at human PAR1 expressed in HEK293 cells co-expressing Galpha15 assessed as inhibition of haTRAP-induced calcium mobilization preincubated for 15 mins followed by haTRAP addition by calcium-4 dye based FLIPR assay; assay type: functional, cell-based
T1 sequence (P25116 whole entry): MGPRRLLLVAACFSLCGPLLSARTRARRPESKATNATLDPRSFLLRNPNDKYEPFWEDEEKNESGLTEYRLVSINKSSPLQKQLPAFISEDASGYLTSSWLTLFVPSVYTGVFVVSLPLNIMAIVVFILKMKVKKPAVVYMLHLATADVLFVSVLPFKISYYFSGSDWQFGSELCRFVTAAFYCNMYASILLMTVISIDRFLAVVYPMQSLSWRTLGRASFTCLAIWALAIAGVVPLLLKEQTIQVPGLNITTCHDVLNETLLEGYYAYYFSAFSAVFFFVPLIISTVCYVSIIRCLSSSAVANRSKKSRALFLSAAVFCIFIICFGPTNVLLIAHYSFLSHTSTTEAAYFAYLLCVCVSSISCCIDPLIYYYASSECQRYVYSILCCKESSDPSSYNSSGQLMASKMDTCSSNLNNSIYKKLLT

Plasma [2] = assay: Drug metabolism in Wistar rat plasma assessed as (1S,2S,4aS,5S,6R,8aR)-1-((E)-2-(5-(3-Fluorophenyl)pyridin-2-yl)vinyl)-6-hydroxy-5,8a-dimethyloctahydro-1H-spiro[naphthalene-2,2'-oxirane]-5-carboxylic acid metabolite formation at 10 mg/kg, po administered as single dose measured at 3 hrs post dose by LC-HRMS analysis; assay type: ADME, organism-based; conditions: in vivo
Outline: (§1)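 Rats dosed orally at 10 mg/kg or 5 mg/kg. Plasma taken at 3.0 h after dosing. Parent and metabolites detected by extracted ion chromatograms.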

Plasma [3] = assay: Drug metabolism in Wistar rat plasma assessed as [M1-CH2-2H] metabolite formation at 10 mg/kg, po administered as single dose measured at 3 hrs post dose by LC-HRMS analysis; assay type: ADME, organism-based; conditions: in vivo; outline: as §1
Plasma [4] = assay: Drug metabolism in Wistar rat plasma assessed as [M1-2H] metabolite formation at 10 mg/kg, po administered as single dose measured at 3 hrs post dose by LC-HRMS analysis; assay type: ADME, organism-based; conditions: in vivo; outline: as §1
Plasma [5] = assay: Drug metabolism in Wistar rat plasma assessed as [M1+O] metabolite formation at 10 mg/kg, po administered as single dose measured at 3 hrs post dose by LC-HRMS analysis; assay type: ADME, organism-based; conditions: in vivo; outline: as §1
Plasma [6] = assay: Drug metabolism in Wistar rat plasma assessed as [M1-2H+O] metabolite formation at 10 mg/kg, po administered as single dose measured at 3 hrs post dose by LC-HRMS analysis; assay type: ADME, organism-based; conditions: in vivo; outline: as §1
[7] = AUC (0 to infinity) in Wistar rat plasma at 10 mg/kg, po administered as single dose administered as single dose at 3 hrs post dose by LC-MS/MS analysis; assay type: ADME, organism-based; parameters: dose 10 mg/kg, route oral, time infinity
Plasma [8] = assay: Stability in Wistar rat assessed as parent compound level in plasma at 10 mg/kg, po administered as single dose measured at 3 hrs post dose by LC-HRMS analysis; assay type: ADME, organism-based; conditions: in vivo; outline: as §1
Rattus norvegicus = assay: AUC (0 to infinity) in Wistar rat assessed as (1S,2S,4aS,5S,6R,8aR)-1-((E)-2-(5-(3-Fluorophenyl)pyridin-2-yl)vinyl)-6-hydroxy-5,8a-dimethyloctahydro-1H-spiro[naphthalene-2,2'-oxirane]-5-carboxylic acid level in plasma at 10 mg/kg, po administered as single dose at 3 hrs post dose by LC-MS/MS analysis; assay type: ADME, organism-based; parameters: dose 10 mg/kg, route oral, time infinity; conditions: in vivo
Plasma [9] = assay: Drug metabolism in Wistar rat plasma assessed as [M0+O] metabolite formation at 10 mg/kg, po administered as single dose measured at 3 hrs post dose by LC-HRMS analysis; assay type: ADME, organism-based; conditions: in vivo; outline: as §1
Plasma [10] = assay: Drug metabolism in Wistar rat plasma assessed as [M0-2H] metabolite formation at 10 mg/kg, po administered as single dose measured at 3 hrs post dose by LC-HRMS analysis; assay type: ADME, organism-based; conditions: in vivo; outline: as §1
Plasma [11] = assay: Drug metabolism in Wistar rat plasma assessed as [M0+H2O] metabolite formation at 10 mg/kg, po administered as single dose measured at 3 hrs post dose by LC-HRMS analysis; assay type: ADME, organism-based; conditions: in vivo; outline: as §1
Plasma [12] = assay: Drug metabolism in Wistar rat plasma assessed as [M0-CH2] metabolite formation at 10 mg/kg, po administered as single dose measured at 3 hrs post dose by LC-HRMS analysis; assay type: ADME, organism-based; conditions: in vivo; outline: as §1
Plasma [13] = assay: Drug metabolism in Wistar rat plasma assessed as [M0-CH2+O] metabolite formation at 10 mg/kg, po administered as single dose measured at 3 hrs post dose by LC-HRMS analysis; assay type: ADME, organism-based; conditions: in vivo; outline: as §1
Cavia porcellus [14] = assay: In vivo antagonist activity at PAR1 in guinea pig assessed as inhibition of TRAP-stimulated platelet aggregation at 10 mg/kg, po pretreated for 2 hrs followed by TRAP stimulation measured after 5 mins; assay type: functional
Cavia porcellus [15] = assay: In vivo antagonist activity at PAR1 in guinea pig assessed as inhibition of thrombin-stimulated platelet aggregation at 10 mg/kg, po pretreated for 2 hrs followed by thrombin stimulation measured after 5 mins; assay type: functional
[16] = tested on: ADP-stimulated platelet aggregation; assay: Toxicity in guinea pig assessed as inhibition of ADP-stimulated platelet aggregation at 10 mg/kg, po pretreated for 2 hrs followed by ADP stimulation measured after 5 mins; assay type: organism-based, Cavia porcellus; conditions: in vivo
[17] = tested on: collagen-stimulated platelet aggregation; assay: Toxicity in guinea pig assessed as inhibition of collagen-stimulated platelet aggregation at 10 mg/kg, po pretreated for 2 hrs followed by collagen stimulation measured after 5 mins; assay type: organism-based, Cavia porcellus; conditions: in vivo

| IC50 [1] | Drug metabolism (Plasma [2]) | Drug metabolism (Plasma [3]) | Drug metabolism (Plasma [4]) | Drug metabolism (Plasma [5]) | Drug metabolism (Plasma [6]) | AUC(0-inf) [7] | Stability (Plasma [8]) | AUC (Rattus norvegicus) | Drug metabolism (Plasma [9]) | Drug metabolism (Plasma [10]) | Drug metabolism (Plasma [11]) | Drug metabolism (Plasma [12]) | Drug metabolism (Plasma [13]) | SMILES | inhibition in vivo at 10 mg/kg (Cavia porcellus [14]) | inhibition in vivo at 10 mg/kg (Cavia porcellus [15]) | inhibition at 5 min [16] | inhibition at 5 min [17] |
| --- | --- | --- | --- | --- | --- | --- | --- | --- | --- | --- | --- | --- | --- | --- | --- | --- | --- | --- |
| 7 µM | Metabolite_Detected | Metabolite_Detected | Metabolite_Detected | Metabolite_Detected | Metabolite_Detected | 269 ng·h/mL | Unstable | 8412.7 ng·h/mL | – | – | – | – | – | COC(=O)[C@]1(C)[C@H](O)CC[C@@]2(C)[C@H](/C=C/c3ccc(-c4cccc(F)c4)cn3)[C@@]3(CC[C@@H]21)CO3 | – | – | – | – |
| 9.1 µM | Metabolite_Detected | – | – | – | – | – | Unstable | – | Metabolite_Detected | Metabolite_Detected | Metabolite_Detected | Metabolite_Detected | Metabolite_Detected | C[C@]1(CO)[C@H]2CC[C@@]3(CO3)[C@@H](/C=C/c3ccc(-c4cccc(F)c4)cn3)[C@]2(C)CC[C@H]1O | – | – | – | – |
| 0.064 µM | – | – | – | – | – | – | – | – | – | – | – | – | – | CCOC(=O)N[C@@H]1CC[C@@H]2[C@@H](C1)C[C@H]1C(=O)O[C@H](C)[C@H]1[C@H]2/C=C/c1ccc(-c2cccc(F)c2)cn1 [VORAPAXAR] | 98.3% | 93.4% | 3% | 0.9% |
